Experimental data published in ChEMBL document CHEMBL1134383, “Synthesis and pharmacology of 3-isoxazolol amino acids as selective antagonists at group I metabotropic glutamic acid receptors” (J Med Chem, 2001).

Tests used:
Glutamate NMDA receptor = assay: Displacement of [3H]CPP from NMDA receptor; type: protein-complex assay, Rattus norvegicus
How it was run: (§1)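 Radioligand displacement using [3H]AMPA (AMPA), [3H]KA (kainate) or [3H]CPP (NMDA) on membrane preparations. Mean ± SEM of at least three independent results; one value estimated. Low-solubility compounds tested only at 200 μM.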

Rattus norvegicus = species on record: Rattus norvegicus; assay: Excitatory activity in the rat cortical slice model.; type: functional, organism-based
How it was run: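 Rat cortical slice depolarizations evoked by excitatory amino acids; agonists applied 90 s at each concentration, with receptor selectivity checked using NBQX (AMPA) or CPP (NMDA). Poorly soluble compounds tested up to 200 μM.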

[1] = target: Glutamate receptor ionotropic, AMPA (Rattus norvegicus, UniProt P19490+P19491+P19492+P19493); assay: Binding affinity for AMPA receptor using [3H]AMPA; type: protein-complex assay; how it was run: as §1
[2] = target: Glutamate receptor ionotropic, kainate; assay: Binding affinity for Ionotropic glutamate receptor kainate by [3H]-kainic acid displacement; type: protein-complex assay, Rattus norvegicus; how it was run: as §1
[3] = target: Metabotropic glutamate receptor 5 (Homo sapiens) (UniProt P41594); assay: Antagonist activity against mGlu 5a receptor in chinese hamster ovary cells using secondary messanger assay determined; type: functional, cell-based; settings: Cricetulus griseus
How it was run: (§2)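 Cloned mGluRs measured with second-messenger assays; group I (mGlu1α, mGlu5α), mGlu2 and mGlu4α tested. Compounds tested for agonist and antagonist activity at 1 mM unless otherwise stated. Mean ± SEM of at least two independent results; some values estimated from partial concentration–response curves.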

[4] = target: Metabotropic glutamate receptor 1 (Homo sapiens) (UniProt Q13255); assay: Antagonist activity against mGlu1-alpha receptor in chinese hamster ovary cells using secondary messanger assay determined; type: functional, cell-based; settings: Cricetulus griseus; how it was run: as §2
[5] = target: Metabotropic glutamate receptor 2 (Homo sapiens) (UniProt Q14416); assay: Antagonist activity against mGlu 2 receptor in chinese hamster ovary cells using secondary messanger assay determined; type: functional, cell-based; settings: Cricetulus griseus; how it was run: as §2
[6] = target: Metabotropic glutamate receptor 4 (Homo sapiens) (UniProt Q14833); assay: Antagonist activity against mGlu 4a receptor in chinese hamster ovary cells using secondary messanger assay determined; type: functional, cell-based; settings: Cricetulus griseus; how it was run: as §2
Metabotropic glutamate receptor 4 (Homo sapiens), sequence (Q14833 whole entry): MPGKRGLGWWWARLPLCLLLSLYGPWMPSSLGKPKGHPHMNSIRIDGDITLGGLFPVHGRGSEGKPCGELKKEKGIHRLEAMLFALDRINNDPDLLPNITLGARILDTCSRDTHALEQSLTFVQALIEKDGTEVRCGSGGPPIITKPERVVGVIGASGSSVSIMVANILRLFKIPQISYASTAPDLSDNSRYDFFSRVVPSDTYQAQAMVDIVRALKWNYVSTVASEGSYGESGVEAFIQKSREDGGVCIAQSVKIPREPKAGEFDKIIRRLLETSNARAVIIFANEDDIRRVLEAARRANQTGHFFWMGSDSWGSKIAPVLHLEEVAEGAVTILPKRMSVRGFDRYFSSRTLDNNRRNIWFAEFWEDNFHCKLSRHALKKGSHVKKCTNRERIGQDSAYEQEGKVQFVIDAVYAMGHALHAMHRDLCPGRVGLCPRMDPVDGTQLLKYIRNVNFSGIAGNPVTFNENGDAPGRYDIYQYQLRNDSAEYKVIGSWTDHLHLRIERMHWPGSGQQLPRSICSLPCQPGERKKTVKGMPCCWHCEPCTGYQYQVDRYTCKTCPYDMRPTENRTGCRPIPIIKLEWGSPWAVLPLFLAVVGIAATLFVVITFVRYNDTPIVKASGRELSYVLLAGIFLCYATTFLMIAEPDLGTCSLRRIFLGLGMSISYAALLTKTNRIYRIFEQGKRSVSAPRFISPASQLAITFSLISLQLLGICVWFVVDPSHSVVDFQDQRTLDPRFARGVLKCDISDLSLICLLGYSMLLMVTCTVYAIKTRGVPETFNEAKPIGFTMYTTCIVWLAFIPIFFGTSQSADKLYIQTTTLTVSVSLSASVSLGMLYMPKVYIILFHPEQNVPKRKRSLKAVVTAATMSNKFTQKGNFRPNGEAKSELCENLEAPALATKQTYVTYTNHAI

Metabotropic glutamate receptor 5 (Homo sapiens), sequence (P41594 21-1212 limits assumed): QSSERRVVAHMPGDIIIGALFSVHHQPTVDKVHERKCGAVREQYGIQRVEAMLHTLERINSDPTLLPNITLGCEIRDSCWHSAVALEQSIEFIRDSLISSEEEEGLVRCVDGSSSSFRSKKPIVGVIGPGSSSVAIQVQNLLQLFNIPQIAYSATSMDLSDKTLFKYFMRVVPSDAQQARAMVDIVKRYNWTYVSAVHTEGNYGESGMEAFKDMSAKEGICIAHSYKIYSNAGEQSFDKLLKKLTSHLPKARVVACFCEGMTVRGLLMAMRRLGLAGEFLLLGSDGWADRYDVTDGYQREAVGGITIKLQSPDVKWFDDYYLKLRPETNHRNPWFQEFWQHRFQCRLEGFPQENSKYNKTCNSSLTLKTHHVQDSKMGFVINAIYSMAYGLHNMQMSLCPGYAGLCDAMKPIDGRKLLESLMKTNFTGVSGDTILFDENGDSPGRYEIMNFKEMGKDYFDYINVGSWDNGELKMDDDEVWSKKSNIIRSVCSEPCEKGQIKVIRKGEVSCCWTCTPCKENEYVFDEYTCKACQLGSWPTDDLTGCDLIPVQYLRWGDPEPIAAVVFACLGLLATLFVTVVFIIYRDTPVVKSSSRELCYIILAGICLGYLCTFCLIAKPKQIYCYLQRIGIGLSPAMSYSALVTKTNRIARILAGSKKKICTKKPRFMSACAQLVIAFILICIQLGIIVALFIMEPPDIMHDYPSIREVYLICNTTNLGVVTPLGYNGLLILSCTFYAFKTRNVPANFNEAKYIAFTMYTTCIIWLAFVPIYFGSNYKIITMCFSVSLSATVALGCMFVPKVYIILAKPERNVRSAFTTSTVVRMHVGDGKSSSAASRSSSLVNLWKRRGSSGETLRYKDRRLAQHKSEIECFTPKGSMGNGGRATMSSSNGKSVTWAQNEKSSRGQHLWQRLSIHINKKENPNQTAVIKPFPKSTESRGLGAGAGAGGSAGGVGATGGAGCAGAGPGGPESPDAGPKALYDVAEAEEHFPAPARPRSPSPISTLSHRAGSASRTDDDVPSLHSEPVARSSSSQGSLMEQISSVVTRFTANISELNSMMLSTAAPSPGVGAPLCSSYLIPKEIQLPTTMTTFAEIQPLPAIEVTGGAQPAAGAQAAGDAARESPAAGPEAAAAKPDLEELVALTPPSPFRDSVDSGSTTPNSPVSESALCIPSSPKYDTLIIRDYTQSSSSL
Metabotropic glutamate receptor 1 (Homo sapiens), sequence (Q13255 19-1194 limits assumed): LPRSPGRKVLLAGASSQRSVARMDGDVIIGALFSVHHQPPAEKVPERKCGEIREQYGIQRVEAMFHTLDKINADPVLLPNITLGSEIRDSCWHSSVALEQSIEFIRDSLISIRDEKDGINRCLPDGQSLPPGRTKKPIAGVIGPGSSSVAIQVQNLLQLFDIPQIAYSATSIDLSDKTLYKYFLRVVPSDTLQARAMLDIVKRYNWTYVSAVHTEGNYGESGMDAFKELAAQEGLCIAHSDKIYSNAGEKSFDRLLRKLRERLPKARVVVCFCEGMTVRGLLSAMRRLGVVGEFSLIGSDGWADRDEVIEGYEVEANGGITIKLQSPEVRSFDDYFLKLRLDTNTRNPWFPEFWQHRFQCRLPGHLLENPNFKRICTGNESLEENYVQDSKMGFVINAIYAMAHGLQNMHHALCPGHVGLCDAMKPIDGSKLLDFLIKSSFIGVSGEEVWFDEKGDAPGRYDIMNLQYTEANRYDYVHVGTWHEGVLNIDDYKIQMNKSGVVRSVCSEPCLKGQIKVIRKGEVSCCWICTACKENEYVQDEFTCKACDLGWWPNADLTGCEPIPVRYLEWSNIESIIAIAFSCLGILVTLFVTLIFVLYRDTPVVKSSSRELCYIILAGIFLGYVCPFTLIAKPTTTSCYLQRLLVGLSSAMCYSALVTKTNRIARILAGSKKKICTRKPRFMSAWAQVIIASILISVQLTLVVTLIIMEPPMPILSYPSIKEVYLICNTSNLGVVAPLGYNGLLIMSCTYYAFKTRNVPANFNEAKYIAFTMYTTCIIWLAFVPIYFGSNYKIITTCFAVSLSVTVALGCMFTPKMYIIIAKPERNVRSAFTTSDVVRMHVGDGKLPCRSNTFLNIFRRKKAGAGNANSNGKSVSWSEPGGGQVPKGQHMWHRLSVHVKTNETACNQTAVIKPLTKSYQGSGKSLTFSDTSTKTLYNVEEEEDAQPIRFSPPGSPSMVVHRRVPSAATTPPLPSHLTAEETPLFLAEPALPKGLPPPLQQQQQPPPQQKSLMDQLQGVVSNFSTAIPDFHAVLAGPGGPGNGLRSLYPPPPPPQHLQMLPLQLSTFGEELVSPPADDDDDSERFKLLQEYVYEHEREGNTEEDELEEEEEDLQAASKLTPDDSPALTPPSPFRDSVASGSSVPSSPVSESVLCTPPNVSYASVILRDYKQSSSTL
Metabotropic glutamate receptor 2 (Homo sapiens), sequence (Q14416 19-872 limits assumed): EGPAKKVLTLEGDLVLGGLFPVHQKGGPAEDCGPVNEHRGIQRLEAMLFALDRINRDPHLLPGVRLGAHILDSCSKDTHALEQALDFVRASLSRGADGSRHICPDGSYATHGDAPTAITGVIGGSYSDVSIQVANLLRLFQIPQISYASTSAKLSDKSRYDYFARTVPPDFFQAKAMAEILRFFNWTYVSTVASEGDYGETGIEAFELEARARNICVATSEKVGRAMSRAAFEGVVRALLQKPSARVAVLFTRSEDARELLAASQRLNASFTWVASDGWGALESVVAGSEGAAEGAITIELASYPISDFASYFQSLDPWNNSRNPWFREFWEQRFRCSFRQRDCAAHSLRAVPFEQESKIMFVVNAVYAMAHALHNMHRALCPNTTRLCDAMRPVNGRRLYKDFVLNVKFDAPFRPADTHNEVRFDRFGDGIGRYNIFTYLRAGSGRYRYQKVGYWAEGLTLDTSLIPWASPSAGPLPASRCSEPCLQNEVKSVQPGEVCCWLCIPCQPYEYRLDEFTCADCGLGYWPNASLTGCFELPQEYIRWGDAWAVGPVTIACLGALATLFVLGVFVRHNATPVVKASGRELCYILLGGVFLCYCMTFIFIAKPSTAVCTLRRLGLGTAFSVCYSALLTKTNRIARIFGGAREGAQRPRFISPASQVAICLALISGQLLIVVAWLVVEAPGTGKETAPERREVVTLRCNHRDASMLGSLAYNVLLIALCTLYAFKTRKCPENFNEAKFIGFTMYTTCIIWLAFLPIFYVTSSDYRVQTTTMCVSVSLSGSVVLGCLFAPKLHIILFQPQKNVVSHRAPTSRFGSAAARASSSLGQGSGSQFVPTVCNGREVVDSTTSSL

IC50 (Glutamate NMDA receptor) [µM] | EC50 (Rattus norvegicus) [µM] | IC50 [1] [µM] | IC50 [2] [µM] | Kb [3] [µM] | Kb [4] [µM] | Kb [5] [µM] | Kb [6] [µM] | Structure (SMILES)
31 | > 1000 | > 100 | > 100 | – | – | – | – | N[C@H](Cc1onc(O)c1-c1ccccc1)C(=O)O
> 100 | 395 | 23 | > 100 | – | – | – | – | N[C@@H](Cc1onc(O)c1-c1ccccc1)C(=O)O
> 100 | > 1000 | > 100 | > 100 | 61 | 30 | – | – | CCCCCCc1c(O)noc1C[C@H](N)C(=O)O
> 100 | > 1000 | > 100 | > 100 | – | – | – | – | CCCCCCc1c(O)noc1CC(N)C(=O)O (stereo not drawn)
– | – | – | – | 97 | – | – | – | CCCCc1c(O)noc1C[C@H](N)C(=O)O
> 100 | 630 | 11 | > 100 | – | – | – | – | CCCCCc1c(O)noc1CC(N)C(=O)O (stereo not drawn)
> 100 | > 500 | > 100 | > 100 | – | – | – | – | CCCCCCCc1c(O)noc1CC(N)C(=O)O (stereo not drawn)
> 100 | > 1000 | > 100 | > 100 | – | – | – | – | CCCCCCc1c(O)noc1C[C@@H](N)C(=O)O
> 100 | – | 0.48 | > 100 | – | – | – | – | CCCCc1c(C[C@H](N)C(=O)O)o[nH]c1=O
> 100 | 330 | 0.8 | > 100 | – | – | – | – | N[C@@H](Cc1cc(=O)[nH]o1)C(=O)O
> 100 | 590 | 39 | > 100 | – | – | – | – | NC(Cc1onc(O)c1-c1ccccc1)C(=O)O (stereo not drawn)
– | > 500 | – | – | – | > 100 | > 100 | > 100 | CCCCCCCCc1c(O)noc1CC(N)C(=O)O (stereo not drawn)

Structure (SMILES) | IC50 (Glutamate NMDA receptor) [µM] | EC50 (Rattus norvegicus) [µM] | IC50 [1] [µM] | IC50 [2] [µM] | Kb [3] [µM] | Kb [4] [µM] | Kb [5] [µM] | Kb [6] [µM]
Cc1c(O)noc1CC(N)C(=O)O (stereo not drawn) | – | 18 | 0.32 | – | – | – | – | –
